Experimental data collected from several papers.
Compare with care: the assays were run in different laboratories.
Observed: cell growth or viability

O=C(O)c1cc(-c2ccc(Br)cc2)nc2ccc(Cl)cc12 — CC50 (Huh-7; MTT; 24 h): 89.7 µM
CCOP(=O)(OCC)[C@@H]1C[C@@H](n2cc(Cn3ccc(=O)[nH]c3=O)nn2)ON1C (racemic) — CC50 (human T-lymphocyte; 72 h): > 250 µM
O=C1O[C@H]2[C@@H]3OC(=O)c4cc(O)c(O)c(O)c4-c4c(O)c(O)c5oc(=O)c6c(c(O)c(O)c7oc(=O)c4c5c76)-c4c(cc(O)c(O)c4O)C(=O)OC[C@H]3OC(O)[C@@H]2OC(=O)c2cc(O)c(O)c(O)c2-c2c1cc(O)c(O)c2O (mixture of isomers) — CC50 (Huh-7; MTT): > 5000 µM
O=C(CNc1nc(NS(=O)(=O)c2ccccc2)ncc1-c1nc2ccccc2s1)c1ccc(Br)cc1 — CC50 (BGM): 220 µg/mL
O=C(O)CCCc1cc2cc(Cl)ccc2n1S(=O)(=O)c1ccc2ncsc2c1 — CC50 (LX-2; ATP luminescence; 48 h, serum-free): > 40 µM
C[C@H](NC(=O)OCc1ccccc1)C(=O)Nc1ccc(C2S/C(=N\c3cccc(F)c3)N(Cc3ccco3)C2=O)cc1 (stereo partly drawn) — CC50 (Huh-7; 72 h, replicon): > 50 µM
CCOP(=O)(OCC)[C@@H]1C[C@H](n2cc(-c3ccccn3)nn2)ON1C — CC50 (human T-lymphocyte; 72 h): > 250 µM
O=C(CNc1nc(NS(=O)(=O)c2ccccc2)ncc1-c1nc2ccccc2s1)c1ccc(Cl)cc1 — CC50 (BGM): 220 µg/mL
O[C@@H](c1cc(C(F)(F)F)nc2c(C(F)(F)F)cccc12)[C@H]1CCCCN1 — CC50 (Huh-7; MTT; 24 h): 15.9 µM
Cc1ccc(C(=O)CNc2nc(NS(=O)(=O)c3ccccc3)ncc2-c2nc3ccccc3s2)cc1 — CC50 (BGM): 170 µg/mL
COc1ccc(NC(=O)N2CCCCN3[C@H](COCCC(=O)O)[C@H](c4ccc(C#Cc5ccccc5)cc4)[C@@H]3C2)cc1 — CC50 (HEK-293T): > 40 µM
CCOP(=O)(OCC)[C@@H]1C[C@@H](n2cc(Cn3cnc4c(N)ncnc43)nn2)ON1C (racemic) — CC50 (human T-lymphocyte; 72 h): > 250 µM
O=c1oc2c(O)c(O)cc3c(=O)oc4c(O)c(O)cc1c4c23 — CC50 (Huh-7; MTT): > 5000 µM
CC(C)Cn1c(=O)n(C)c(=O)c2c(-c3cncn3C)n(Cc3cccc4ccccc34)nc21 — CC50 (Huh-7; MTT; 24 h): > 200 µM
CCOP(=O)(OCC)[C@@H]1C[C@@H](n2cc(-c3nccn3C)nn2)ON1C — CC50 (human T-lymphocyte; 72 h): > 250 µM
NCCN(C(=O)c1ccc(Cl)cc1Cl)c1ccc(OCc2ccc(Cl)cc2)cc1 — CC50 (Huh-7; MTT; 24 h): 11.9 µM
CCOP(=O)(OCC)[C@@H]1C[C@H](n2cc(-c3cccc(F)c3)nn2)ON1C — CC50 (human T-lymphocyte; 72 h): > 250 µM
Cc1ccc(S(=O)(=O)Nc2ncc(-c3nc4ccccc4s3)c(N)n2)cc1 — CC50 (BGM): 200 µg/mL
CN1CCC(NCc2cccc(-c3ccc(S(=O)(=O)NCc4ccccc4)cc3)c2)CC1 — CC50 (Huh-7; MTT; 24 h): 6.84 µM
Nc1nc(NS(=O)(=O)c2ccccc2)ncc1-c1nc2ccccc2s1 — CC50 (BGM): 220 µg/mL
CCOP(=O)(OCC)[C@@H]1C[C@H](n2cc(C(=O)OC)nn2)ON1C (relative stereo) — CC50 (human T-lymphocyte; 72 h): > 250 µM
Cc1onc(-c2ccccc2)c1-c1ccc(S(N)(=O)=O)cc1 — CC50 (Huh-7; MTT; 24 h): > 200 µM
CCO[C@@H](Cc1ccc(OCCn2c(C)ccc2-c2ccc(SC)cc2)cc1)C(=O)O — CC50 (LX-2; ATP luminescence; 48 h, serum-free): > 50 µM
CCOP(=O)(OCC)[C@@H]1C[C@H](n2cc(-c3ccccc3)nn2)ON1C — CC50 (human T-lymphocyte; 72 h): > 250 µM
Cc1cc(NCCc2ccccc2)nc(NC(=N)Nc2ccc(Cl)cc2)n1 — CC50 (Huh-7; MTT; 24 h): 15.2 µM
CCOP(=O)(OCC)[C@@H]1C[C@@H](n2cc(Cn3ccc(NC(C)=O)nc3=O)nn2)ON1C (racemic) — CC50 (human T-lymphocyte; 72 h): > 250 µM
Cc1ccc2oc(-c3cc(NC(=O)Cc4ccccc4)ccc3Cl)nc2c1 — CC50 (Huh-7; MTT; 24 h): > 400 µM
